# Measurements collected from several papers.
SMILES,target or system,test,test system,setting,quantity,value
COC(=O)c1cc(-c2cccc(NC(=S)Nc3ccc(F)cc3)c2)on1,Escherichia coli,"microbial growth, broth dilution",ATCC25922,,MIC,> 64 µg/mL
Cc1ccc2nc(-c3ccc(Cl)c(Cl)c3)[nH]c2c1,Staphylococcus aureus,"microbial growth, broth dilution",ATCC43300 MRSA,drug-resistant strain,MIC,32 µg/mL
Nc1nc(Cl)c2ncn([C@@H]3O[C@H](CO)[C@@H](O)[C@H]3O)c2n1,Severe acute respiratory syndrome coronavirus,"plaque formation, inhibitor",Vero C1008,,IC50,> 300 µM
COC(=O)c1cc(-c2cccc(NC(=S)Nc3ccc([N+](=O)[O-])cc3)c2)on1,Escherichia coli,"microbial growth, broth dilution",ATCC25922,,MIC,> 64 µg/mL
OC[C@@H]1C[C@@H](O)[C@H](n2cnc3c(Cl)ncnc32)O1,Severe acute respiratory syndrome coronavirus,"plaque formation, inhibitor",Vero C1008,,IC50,> 300 µM
Nc1ncnc2c([C@@H]3N[C@H](CO)[C@@H](O)[C@H]3O)c[nH]c12,Severe acute respiratory syndrome coronavirus,"viral replication, inhibitor",Vero 76,3 µM,inhibition,0%
OCC(CO)CCn1cnc2c(Cl)ncnc21,Severe acute respiratory syndrome coronavirus,"plaque formation, inhibitor",Vero C1008,,IC50,> 300 µM
COC(=O)c1cc(-c2cccc(NC(=O)Nc3cccc(F)c3)c2)on1,Escherichia coli,"microbial growth, broth dilution",ATCC25922,,MIC,> 64 µg/mL
C[C@]12CCC(=O)C(O)=C1CC[C@@H]1[C@@H]2CC[C@]2(C)C(=O)CC[C@@H]12,HN-6,cell growth or viability,,72 h,IC50,> 20 µM
COc1ncnc2c1ncn2[C@@H]1O[C@H](CO)[C@@H](O)[C@H]1O,Severe acute respiratory syndrome coronavirus,"plaque formation, inhibitor",Vero C1008,,IC50,> 300 µM
C=CCn1c(-c2ccc([N+](=O)[O-])cc2)nc2ccccc21,Staphylococcus aureus,"microbial growth, broth dilution",ATCC43300 MRSA,drug-resistant strain,MIC,64 µg/mL
COC(=O)c1cc(-c2cccc(NC(=S)Nc3ccccc3)c2)on1,Escherichia coli,"microbial growth, broth dilution",ATCC25922,,MIC,> 64 µg/mL
O=C(NCCc1c[nH]c2ccccc12)C(=O)c1cn(Cc2ccc(F)cc2)c2ccccc12,C4-2,"cell growth or viability, MTT",,,IC50,> 100 µM
C=CCn1c(-c2ccc(Cl)cc2)nc2ccc(C)cc21,Staphylococcus aureus,"microbial growth, broth dilution",ATCC43300 MRSA,drug-resistant strain,MIC,32 µg/mL
O=C(O)c1cn(C2CC2)c2cc(N3CCNCC3)c(F)cc2c1=O,Micrococcus luteus,microbial growth,ATCC10240,"5 µg/mL, 20 h",inhibition zone,0 mm
Oc1ccc(Br)cc1-c1nc2ccccc2[nH]1,Staphylococcus aureus,"microbial growth, broth dilution",ATCC43300 MRSA,drug-resistant strain,MIC,128 µg/mL
c1cc2c(ccc3c4c([nH]c32)CCCC4)cn1,MDA-MB-468,"cell growth or viability, MTT",,,IC50,7.9 µM
COc1ccc2c(C(=O)C(=O)NCCc3c[nH]c4ccccc34)cn(Cc3ccc(Cl)cc3)c2c1,C4-2,"cell growth or viability, MTT",,,IC50,> 100 µM
COC(=O)c1cc(-c2cccc(NC(=S)Nc3ccc(F)c(Cl)c3)c2)on1,Escherichia coli,"microbial growth, broth dilution",ATCC25922,,MIC,> 64 µg/mL
